Where “and” joins values, the source holds several entries; their conditions need not be identical. Equal entries are not always repeated.

From paper PMC9123270 (The Journal of Biological Chemistry, 2022) come the findings set out here.

The target in test [1] is Anopheles gambiae D7 long-form salivary protein AngaD7L2 (Anopheles gambiae). Briefly: SPR. Background: SPR reads the build-up and loss of mass on a sensor chip optically.
Test [2] is described as follows: PEAQ-ITC screen against five biogenic amines and five lipids. It counts as binding. To be noted: leukotrienes other than LTC4. Put shortly: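 Isothermal titration calorimetry in TBS (20 mM Tris–HCl, 150 mM NaCl, pH 7.4) at 30 °C, 750 rpm. Protein at 5 μM was titrated with 10 μl injections of ligand at 50 μM every 150 s. Lipid ligands were dried under nitrogen, resuspended in TBS, vortexed and sonicated 10 min. Samples were degassed. Data were fitted to a single-site model. At least three replicates.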

In test [3] the test system is Human platelet-rich plasma. Put plainly: Platelet aggregation assay. It counts as cell-based.
Test [4] concerns Third-order mesenteric arteries. Briefly: Vasoconstriction by pressure myography in isolated mesenteric arteries. More on the design: species or system C57Bl/6J mice. To be noted: for LogIC50 of vasoconstriction to U-46619: n = 6.
Test [5] relates to normal control plasma. Put plainly: Prothrombin. The settings on record: recombinant protein 15 μM, 5 μl in 50 μl plasma. Type of test: biochemical, human. The procedure, abridged:
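Normal control plasma (50 μl) was incubated 2 min at 37 °C with 5 μl of test protein (15 μM in Hepes buffer), Hepes buffer (negative control) or 3 μM Alboserpin (positive control). PT was started by adding Neoplastine CI Plus reagent, and clotting time was recorded with stirring. Run in triplicate.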

In test [6] the test system is normal control plasma. Briefly: Activated partial thromboplastin. To be noted: recombinant protein 15 μM, 5 μl in 50 μl plasma. It counts as biochemical, human. Put shortly: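 Plasma (50 μl) was preincubated 2 min at 37 °C with 5 μl of test protein (15 μM in Hepes buffer), Hepes buffer (negative control) or 3 μM Alboserpin (positive control). aPTT reagent was added for 3 min at 37 °C, then clotting was started with prewarmed 25 mM CaCl2. Clotting time was recorded on a coagulation analyzer and converted to ratios. Run in triplicate.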

The test system of test [7] is normal control plasma. Put plainly: Plasma recalcification assay. Type of test: biochemical, human.

For human coagulation factor XIIa (enzyme), in test [1], the equilibrium dissociation constant (Kd) (commonly the free concentration of one partner at which half of the binding sites on the other are occupied at equilibrium, for simple one-to-one binding) came to 5.03 nM; the off-rate constant (koff) (as a rule, a measure of how fast the partners let go of each other) was found to be 0.403 s⁻¹; the kon (commonly a measure of how fast the partners come together) worked out at 2.03e+08 M⁻¹ s⁻¹.

In test [1], “human coagulation factor XI (natural protein)” had a Kd of 8.47 nM, an off-rate constant (koff) of 0.00696 s⁻¹ and a kon of 99200 M⁻¹ s⁻¹.

With “human coagulation factor XII (natural protein)”, in test [1], the Kd is 16.4 nM, the koff worked out at 0.0169 s⁻¹ and the kon was determined as 125000 M⁻¹ s⁻¹.

B1: AngaD7L1: Recombinant Anopheles gambiae D7 long-form salivary protein, 6xHis-tagged, expressed in human embryonic kidney cells (protein, UniProt Q7PJ76 22-311, looked up)
Long form salivary protein …: FKALDPEEAWYVYERCHEDHLPSGPNRETYLKTWKFWKLEPNDAVTHCYVKCTLAGLQMYDEKTNTFKPETVPVQHEAYKSFTEVESSKVNELQQALSSLNAGSGSCAEVFNAYLPVHNKYVGVSRKIYHGTVDSVAKIYEAKPEIKKQEESFFAYCAKKALGANGKEGYTKLRDYELADSAEFRNAMDCVFRGFRYMDDSGLKVDEVVRDFNLINKSDLEPEVRSVLASCTGTQAYDYYSCLLNSPVKEDFRNAFYFHELRSANYGYLAMGKVYEGPEKVKEELKKLNY
modifications: 6xHis tag
In the case of B1, the “Binding of other leukotrienes” value in test [2] is reported as “did not bind any other leukotriene”. Further, the “Effect on platelet aggregation” value in test [3] (agonist 0.3 μM U-46619, protein 0.3 μM) is recorded as “reduced platelet aggregation”; in test [3] (agonist 0.3 μM U-46619, protein 1 μM) it was “platelet aggregation was inhibited”; in test [3] (agonist 0.7 μM U-46619, protein 1 μM) it was “platelet aggregation was inhibited”; in test [3] (agonist 0.7 μM U-46619, protein 3 μM) it was “inhibited platelet aggregation”; in test [3] (agonist 1 μM arachidonic acid, protein at any concentration), “no effect”; in test [3] (agonist 1 μg/ml collagen, protein 0.3 μM), “did not inhibit platelet aggregation”. The “Effect on platelet aggregation” value was “reduced platelet aggregation” in test [3] (agonist 1 μg/ml collagen, protein 3 μM) and “no effect” in test [3] (agonist 10 μg/ml collagen, protein 1 μM). For the same molecule, the “LogIC50 of vasoconstriction to U-46619” value was −8.10 in test [4] (after AngaD7L1 washout); −6.4 and −6.38 in test [4] (in presence of AngaD7L1 10 μM). Further, in test [4] (in presence of AngaD7L1 10 μM), the “fold reduction in effective constrictive potency of U-46619” value is listed as around 70 fold.

B2: AngaD7L2: Recombinant Anopheles gambiae D7 long-form salivary protein, 6xHis-tagged, expressed in human embryonic kidney cells (protein)
chain: AQPWKALDPEQALYVYKRCYEDHLPAGSSRVTYLKSWNAWKLEPNDAVTHCYAKCVLIGLQLYEEKDKAFKSERIPVQHEAYKTLNEANSREVTEYQQALASINAGDGSCVALYNAYLPVHNKFVDLSRKLYHGTVEGAAKIYAAMPQIKQKGESFFAYCAKKIWGGYNKKEWKRGRNYELSGSSQFKKVIDCIFRGLRYMDDSGLKVDEVVRDFNLINKSDLEPEVRSVLASCTGTQAYDYYSCLLNSPVKEDFKNAFDFHELRSADYAFLLRGKVYEGPEQVKEEMKHLNTTVHF
modifications: left off: His6, C-terminal, state not stated
In the case of B2, in the test with normal control plasma [5], the “PT clotting time (extrinsic pathway)” value is recorded as “did not have an observable effect”. Also, in the test on normal control plasma [6], the “aPTT time to coagulation (intrinsic pathway)” value is “significantly increased”. Moreover, the “Plasma recalcification (time to OD = 0.025)” value in the test with normal control plasma [7] (final concentration 5 μM) is “entirely unable to coagulate”; with normal control plasma [7] (serially diluted recombinant protein, versus Hepes buffer negative control) it was “dose-dependent anticoagulant response”.
